Test results from ChEMBL document CHEMBL4265926, “Synthesis and antibacterial activity evaluation of novel biaryloxazolidinone analogues containing a hydrazone moiety as promising antibacterial agents” (Eur J Med Chem, 2018).
Values after ≈ are worked out from the molar mass of the structure shown.

Legend:
[1] = test system: Staphylococcus aureus; experiment: Antibacterial activity against Staphylococcus aureus ATCC 29213 by broth liquid microdilution method; assay type: functional
Procedure, shortened: (§1)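 Isolates were identified on an automated MicroScan WalkAway 96 system. Susceptibility was tested by broth microdilution following CLSI guidelines. MIC was taken as the lowest concentration giving complete inhibition of bacterial growth. S. aureus ATCC 29213 served as the control strain.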

[2] = test system: Enterococcus faecium; experiment: Antibacterial activity against vancomycin-resistant Enterococcus faecium by broth liquid microdilution method; assay type: functional; procedure, shortened: as §1
[3] = test system: Staphylococcus aureus; experiment: Antibacterial activity against methicillin-sensitive Staphylococcus aureus by broth liquid microdilution method; assay type: functional; procedure, shortened: as §1
[4] = test system: Enterococcus faecalis; experiment: Antibacterial activity against linezolid-resistant Enterococcus faecalis by broth liquid microdilution method; assay type: functional; procedure, shortened: as §1
[5] = test system: Staphylococcus aureus; experiment: Antibacterial activity against methicillin-resistant Staphylococcus aureus by broth liquid microdilution method; assay type: functional; procedure, shortened: as §1
[6] = test system: Staphylococcus aureus; experiment: Antibacterial activity against methicillin-resistant Staphylococcus aureus clinical isolates by broth liquid microdilution method; assay type: functional; procedure, shortened: as §1
[7] = target: T1, MAO-A (amine oxidase [flavin-containing] A) (Homo sapiens, UniProt P21397); experiment: Inhibition of recombinant human MAOA expressed in baculovirus infected Sf9 insect cells at 30 uM using luciferin derived substrate pretreated for 15 mins followed by substrate addition and measured after 60 mins by luminescence assay relative to control; details: probe luciferin derived substrate
T1 sequence (P21397 whole entry): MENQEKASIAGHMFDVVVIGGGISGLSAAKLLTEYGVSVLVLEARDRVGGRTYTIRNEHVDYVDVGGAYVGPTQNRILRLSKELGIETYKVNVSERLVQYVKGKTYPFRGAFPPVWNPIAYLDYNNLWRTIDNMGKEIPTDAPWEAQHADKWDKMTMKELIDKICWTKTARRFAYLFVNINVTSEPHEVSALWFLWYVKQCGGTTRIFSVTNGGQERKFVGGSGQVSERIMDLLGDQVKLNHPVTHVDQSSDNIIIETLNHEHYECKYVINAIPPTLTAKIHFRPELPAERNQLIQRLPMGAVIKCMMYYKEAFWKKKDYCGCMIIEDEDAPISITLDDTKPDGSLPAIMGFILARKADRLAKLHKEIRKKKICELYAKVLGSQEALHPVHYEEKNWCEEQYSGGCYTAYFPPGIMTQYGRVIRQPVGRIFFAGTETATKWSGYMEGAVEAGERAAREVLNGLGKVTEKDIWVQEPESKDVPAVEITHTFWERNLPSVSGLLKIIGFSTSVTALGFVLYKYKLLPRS
Procedure, shortened: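 Human recombinant MAO-A with MAO-Glo luminescent kit. Compounds in DMSO (final 1% DMSO) preincubated with enzyme 15 min at room temperature, then luciferin derivative substrate added and reacted 60 min at room temperature. Luciferase detection reagent added for 20 min before luminescence read. Buffer replacing enzyme served as 100% inhibition control and DMSO as no-inhibition control; percent inhibition calculated against both.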

[8] = test system: Staphylococcus aureus; experiment: Antibacterial activity against methicillin-sensitive Staphylococcus aureus clinical isolates by broth liquid microdilution method; assay type: functional; procedure, shortened: as §1
[9] = test system: Enterococcus faecium; experiment: Antibacterial activity against vancomycin-resistant Enterococcus faecium clinical isolates by broth liquid microdilution method; assay type: functional; procedure, shortened: as §1
[10] = test system: Enterococcus faecalis; experiment: Antibacterial activity against linezolid-resistant Enterococcus faecalis clinical isolates by broth liquid microdilution method; assay type: functional; procedure, shortened: as §1

SMILES	MIC [1] [µg/mL]	MIC [2] [µg/mL]	MIC [3] [µg/mL]	MIC [4] [µg/mL]	MIC [5] [µg/mL]	MIC50 [6] [µg/mL]	MIC90 [6] [µg/mL]	inhibition at 1 h, 30 µM [7] [%]	MIC [8] [µg/mL]	MIC50 [8] [µg/mL]	MIC90 [8] [µg/mL]	MIC [9] [µg/mL]	MIC50 [9] [µg/mL]	MIC90 [9] [µg/mL]	MIC [10] [µg/mL]	MIC50 [10] [µg/mL]	MIC90 [10] [µg/mL]
CC(=O)NC[C@H]1CN(c2ccc(-c3ccc(/C=N/N4CCN(C(=O)OC(C)(C)C)CC4)cc3)c(F)c2)C(=O)O1	> 2	> 2	> 2	> 2													
CC(=O)NC[C@H]1CN(c2ccc(-c3ccc(/C=N/N4CCOCC4)cc3)c(F)c2)C(=O)O1	0.5 (≈ 1.14 µM)	0.5 (≈ 1.14 µM)	0.25 (≈ 0.568 µM)	0.25 (≈ 0.568 µM)	0.25 (≈ 0.568 µM)												
CC(=O)NC[C@H]1CN(c2ccc(-c3ccc(/C=N/N4CCN(C(=O)c5ccncc5)CC4)cc3)c(F)c2)C(=O)O1	0.25 (≈ 0.459 µM)	0.25 (≈ 0.459 µM)	0.125 (≈ 0.23 µM)	0.25 (≈ 0.459 µM)	0.25 (≈ 0.459 µM)												
CC(=O)NC[C@H]1CN(c2ccc(-c3ccc(/C=N/N4CCN(C(=O)c5ccc(Br)cc5)CC4)cc3)c(F)c2)C(=O)O1	0.125 (≈ 0.201 µM)	0.125 (≈ 0.201 µM)	0.125 (≈ 0.201 µM)	0.125 (≈ 0.201 µM)	0.125 (≈ 0.201 µM)												
C=CCN1CCN(/N=C/c2ccc(-c3ccc(N4C[C@H](CNC(C)=O)OC4=O)cc3F)cc2)CC1	0.5 (≈ 1.04 µM)	0.125 (≈ 0.261 µM)	0.125 (≈ 0.261 µM)	0.125 (≈ 0.261 µM)	0.125 (≈ 0.261 µM)												
CC(=O)NC[C@H]1CN(c2ccc(-c3ccc(/C=N/N4CCS(=O)(=O)CC4)cc3)c(F)c2)C(=O)O1	0.25 (≈ 0.512 µM)	0.25 (≈ 0.512 µM)	0.25 (≈ 0.512 µM)	0.25 (≈ 0.512 µM)	0.25 (≈ 0.512 µM)												
CC(=O)NC[C@H]1CN(c2ccc(-c3ccc(/C=N/N4CCN(C(=O)c5ccccn5)CC4)cc3)c(F)c2)C(=O)O1	0.125 (≈ 0.23 µM)	0.125 (≈ 0.23 µM)	0.125 (≈ 0.23 µM)	0.125 (≈ 0.23 µM)	0.125 (≈ 0.23 µM)												
CC(=O)NC[C@H]1CN(c2ccc(-c3ccc(/C=N/N4CCN(C(=O)c5ccccc5)CC4)cc3)c(F)c2)C(=O)O1	0.25 (≈ 0.46 µM)	0.25 (≈ 0.46 µM)	0.125 (≈ 0.23 µM)	0.25 (≈ 0.46 µM)	0.25 (≈ 0.46 µM)												
COc1ccc(C(=O)N2CCN(/N=C/c3ccc(-c4ccc(N5C[C@H](CNC(C)=O)OC5=O)cc4F)cc3)CC2)cc1	0.125 (≈ 0.218 µM)	0.125 (≈ 0.218 µM)	0.125 (≈ 0.218 µM)	0.125 (≈ 0.218 µM)	0.125 (≈ 0.218 µM)												
COC(=O)N1CCN(/N=C/c2ccc(-c3ccc(N4C[C@H](CNC(C)=O)OC4=O)cc3F)cc2)CC1	0.125 (≈ 0.251 µM)	0.125 (≈ 0.251 µM)	0.125 (≈ 0.251 µM)	0.125 (≈ 0.251 µM)	0.125 (≈ 0.251 µM)												
CC(=O)NC[C@H]1CN(c2ccc(-c3ccc(/C=N/N4CCN(C(=O)C(F)(F)F)CC4)cc3)c(F)c2)C(=O)O1	0.125 (≈ 0.233 µM)	0.125 (≈ 0.233 µM)	0.125 (≈ 0.233 µM)	0.125 (≈ 0.233 µM)	0.125 (≈ 0.233 µM)												
CC(=O)NC[C@H]1CN(c2ccc(-c3ccc(/C=N/N4CCNCC4)cc3)c(F)c2)C(=O)O1	0.0675 (≈ 0.154 µM)	0.25 (≈ 0.569 µM)	0.0675 (≈ 0.154 µM)	0.25 (≈ 0.569 µM)	0.0675 (≈ 0.154 µM)	0.125 (≈ 0.284 µM)	0.25 (≈ 0.569 µM)	84	0.0625 to 0.25 (≈ 0.142 to 0.569 µM)	0.125 (≈ 0.284 µM)	0.25 (≈ 0.569 µM)	0.0625 to 0.5 (≈ 0.142 to 1.14 µM)	0.25 (≈ 0.569 µM)	0.5 (≈ 1.14 µM)	0.0625 to 0.25 (≈ 0.142 to 0.569 µM)	0.25 (≈ 0.569 µM)	0.25 (≈ 0.569 µM)
CC(=O)NC[C@H]1CN(c2ccc(-c3ccc(/C=N/N4CCN(C(=O)c5ccc(F)cc5)CC4)cc3)c(F)c2)C(=O)O1	0.125 (≈ 0.223 µM)	0.125 (≈ 0.223 µM)	0.125 (≈ 0.223 µM)	0.125 (≈ 0.223 µM)	0.125 (≈ 0.223 µM)	0.125 (≈ 0.223 µM)	0.25 (≈ 0.445 µM)	89	0.0625 to 0.25 (≈ 0.111 to 0.445 µM)	0.25 (≈ 0.445 µM)	0.25 (≈ 0.445 µM)	0.0625 to 0.5 (≈ 0.111 to 0.89 µM)	0.25 (≈ 0.445 µM)	0.5 (≈ 0.89 µM)	0.0625 to 0.25 (≈ 0.111 to 0.445 µM)	0.25 (≈ 0.445 µM)	0.25 (≈ 0.445 µM)
CC(=O)NC[C@H]1CN(c2ccc(-c3ccc(/C=N/N4CCN(S(C)(=O)=O)CC4)cc3)c(F)c2)C(=O)O1	1 (≈ 1.93 µM)	2 (≈ 3.86 µM)	1 (≈ 1.93 µM)	0.5 (≈ 0.966 µM)	0.5 (≈ 0.966 µM)												
CC(=O)NC[C@H]1CN(c2ccc(-c3ccc(/C=N/N4CCN(C(C)=O)CC4)cc3)c(F)c2)C(=O)O1	0.25 (≈ 0.519 µM)	0.5 (≈ 1.04 µM)	0.125 (≈ 0.26 µM)	0.25 (≈ 0.519 µM)	0.25 (≈ 0.519 µM)												
